FN deposition inh: fibronectin deposition inhibition; hit rate 0.086% among 350,000; AH1F fibroblasts, Alexa488-fibronectin deposition fluorescence, overnight; inhibition, % at 12.6 µM;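 active means mean inhibition across replicates of 30% or more, regardless of how many single replicates reach that level; inconclusive means mean under 30% yet at least half of replicates reach 30%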;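 further: positive control wells lacked labelled fibronectin entirely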
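material = AH1F fibroblast monolayer depositing Alexa488-labelled fibronectin into matrix | amount = 10000 AH1F cells/well | buffer or medium = DMEM plus 2% serum, read in PBS | incubation = 1 h cell adhesion before compound, then overnight fibronectin incubation | detection = fluorescence at 485 nm excitation, 525 nm emission | evaluation = percent inhibition as loss of matrix-bound fibronectin fluorescence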
XiGFP reactiv: reactivates the inactive X chromosome in mouse fibroblasts. XiGFP mouse fibroblasts, % GFP-positive cells imaging, 3 d; cells co-treated with 5-aza-dC sensitizer; scaled so ellipticine positive control = 100%. activation, % at 7.58 µM. hit rate 0.055% among 360,000;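 active means mean normalized replicate activation at least 10% and every replicate at or above 10%; inconclusive means only one of the two criteria met; inactive means mean below 10% and not all replicates reach 10%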;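 further: 0% = median of on-plate neutral control wells and 100% = ellipticine 6 µM median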
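System: SV40-immortalized XiGFP fibroblast cells, line 68-5-11 / Incubation: 3-day compound exposure, then 15 min fixation at room temperature / Compound: single concentration per compound, delivered by pin transfer / Buffer or medium: DMEM plus 5-aza-dC sensitizer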
DENV2 CPE rescue: DENV2-induced cell death inhibition | CPE inhibition, % at 9.99 µM | AID 651640 | DENV2-infected cells, cytopathic effect rescue, plate reader | hit rate 1.7% among 350,000; in the data active means CPE inhibition above about 20%, passing the limit was not always enough; inconclusive means no clear call, values can overlap the other calls; tested in BHK-21 cells;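 further: 0% = median of neutral control wells and 100% = median of positive control wells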
Casp6 inh: blocks human caspase-6 cleavage activity. hit rate 0.53% among 350,000. inhibition, % at 12.5 µM. P55212. AID 686996. purified caspase-6, Z-VEID-R110 cleavage fluorescence;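 active means mean inhibition across replicates at least about 35%, with every replicate also reaching that limit, limit read from the data; inconclusive means only one of the two criteria met; inactive means neither criterion met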;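 further: 0% = median of neutral control wells and 100% = no fluorescence left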
Target sequence (P55212 24-179 limits assumed): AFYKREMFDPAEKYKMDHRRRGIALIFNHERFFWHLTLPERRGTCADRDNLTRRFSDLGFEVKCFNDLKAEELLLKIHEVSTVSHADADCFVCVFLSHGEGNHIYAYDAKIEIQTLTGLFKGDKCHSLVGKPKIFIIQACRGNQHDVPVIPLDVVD
Target sequence (P55212 194-293 limits assumed): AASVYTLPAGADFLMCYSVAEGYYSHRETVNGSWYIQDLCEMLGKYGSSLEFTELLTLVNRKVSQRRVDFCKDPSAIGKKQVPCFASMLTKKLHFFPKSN
CaV13 FRET inh: Disruptors of the CACNA1D IQ motif to Ca2+-dependent inactivation inhibitor domain association, primary screening, Förster resonance energy transfer in intact living … | inhibition, % at 12.3 µM | HEK cells, CFP/YFP FRET ICDI-IQ, plate reader, 10 min; percent FRET-ratio fall versus neutral wells | hit rate 0.098% among 340,000;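 active means mean replicate inhibition of at least 30% and at least 1% of replicates passing that level; inconclusive means only one of the two criteria is met; inactive means neither criterion is met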;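 further: 0% = median of the neutral control wells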
Starred values were filed as active, the others as inactive; ? = inconclusive; · = no result shown; ! = not confirmed by another sample. An excerpt weighted towards active compounds, which were near 2% of everything screened.

SMILES	FN deposition inh	XiGFP reactiv	DENV2 CPE rescue	Casp6 inh	CaV13 FRET inh
COc1ccccc1NC(=O)c1nc(S(=O)(=O)Cc2ccccc2)ncc1Cl	42*	3	7	4	-16
CC(C)OC(=O)N(C)C[C@H]1OCc2cnnn2CCCC(=O)N([C@@H](C)CO)C[C@H]1C	-3	0	?	2	-5
O=C(c1ccccc1)N1[C@H](CO)[C@H](c2ccccc2)C12CN(CCC(F)(F)F)C2	·	0	20*	-1	·
C/C=C/c1ccc([C@H]2[C@@H](CO)N(Cc3cncnc3)C23CN(C(=O)CC2CC2)C3)cc1	·	0	-1	-2	·
CCC(=O)N1[C@@H]2Cn3c(ccc(-c4ccc(F)cc4)c3=O)[C@H]1[C@@H](C(=O)N(C)C)[C@@H]2CO	·	1	-3	1	·
COc1ccccc1CNc1nc(Nc2ccccc2-n2cccn2)c2sccc2n1	-1	0	4	43*	-6
C[C@@H]1CN([C@@H](C)CO)C(=O)c2cc(NC(=O)c3ccncc3)ccc2O[C@H]1CN(C)C(=O)NC1CCCCC1	·	-1	35*	6	·
CC(=O)Nc1ccc(SCC(=O)c2ccc(Br)s2)cc1	0	0	4	-2	-7
COc1ccc(CN(C)C[C@H]2OCCCC[C@@H](C)Oc3ccc(NC(=O)CCC(F)(F)F)cc3C(=O)N([C@H](C)CO)C[C@H]2C)cc1	·	0	-1	1	·
Cc1noc(C)c1S(=O)(=O)Nc1ccc2c(c1)C(=O)N([C@@H](C)CO)C[C@H](C)[C@@H](CN(C)Cc1ccncc1)OCCCC[C@@H](C)O2	·	0	22*	1	·
Cc1ccc(S(=O)(=O)Nc2ccc(O)c3ncccc23)cc1	10	0	107*	13	-16
COc1ccc(NS(=O)(=O)c2cc(OC)ccc2OC)cc1	-1	0	-4	9	-2
C[C@@H](NC(=O)C[C@H]1CC[C@H](NC(=O)Cc2ccccn2)[C@@H](CO)O1)c1ccccc1	8	0	3	0	·
COc1ccc2c3c([nH]c2c1)[C@H](CO)N(S(C)(=O)=O)CC31CCN(Cc2ccccc2)CC1	·	0	-13	·	·
O=C(O)C(c1ccccc1)N1C(=O)c2ccccc2C1=O (stereo not drawn)	3	0	0	1	-2
COC(=O)[C@@H]1[C@@H](CO)[C@@H]2Cn3c(ccc(C4=CCCCC4)c3=O)[C@@H]2N1C(=O)C1CC1	·	0	-3	3	·
C[C@@H]1CN([C@H](C)CO)C(=O)c2cc(C#CC3(O)CCCC3)cnc2O[C@@H]1CN(C)C(=O)C1CCC1	·	-1	·	-5	·
COC(=O)[C@@]12CCCN1[C@H](c1ccc(SC3CCCCC3)cc1)[C@H]1C(=O)N(C)C(=O)[C@H]12	3	-1	28*	4	-5
O=C(CSc1ccccn1)N/N=C/c1cccc([N+](=O)[O-])c1	7	0	46*	-1	-5
CC(NC(=O)/C(C#N)=C/c1ccco1)c1ccccc1 (stereo not drawn)	2	0	?	7	-3
CCN(C)C1CN(Cc2cn(Cc3ccccc3)nn2)S(=O)(=O)C1 (stereo not drawn)	13	0	21*	-3	-11
COC(=O)C1CCN(C(=O)c2cc(-c3ccco3)nc3ccccc23)CC1	-2	0	?	58*	-19
CCCNC(=O)N1[C@H](CO)[C@H](c2ccccc2)[C@@H]1CNC(=O)c1ccc(F)cc1	26	0	104*	·	·
C[C@@H]1CN([C@@H](C)CO)S(=O)(=O)c2ccc(-c3cncnc3)cc2O[C@H]1CN(C)C(=O)C1CCC1	·	-1	-2	-1	·
O=C(c1cccc(-c2ccc(O)cc2)c1)N1CCOCC1	2	·	·	·	-2
SMILES	FN deposition inh	XiGFP reactiv	DENV2 CPE rescue	Casp6 inh	CaV13 FRET inh
CCOc1ccc(CCNC(=O)C2CC(C)=CCC2C(=O)O)cc1OCC (stereo not drawn)	-2	0	-1	36*	-20
COc1ccc(C(=O)NNC(=S)NC(=O)c2ccco2)cc1	2	·	·	·	-4
CC(=O)N(C)C[C@H]1Oc2ncc(C#Cc3ccc(F)cc3)cc2C(=O)N([C@H](C)CO)C[C@H]1C	-24	-1	3	-1	·
COc1ccc(NC(=O)Nc2ccc3c(c2)C(=O)N([C@H](C)CO)C[C@H](C)[C@@H](CN(C)Cc2ccccc2)O3)cc1	·	0	43*	0	·
O=C(NCCCN1CCCC1)c1ccc2c(c1)N(Cc1cccc(Cl)c1)C(=O)c1ccccc1S2(=O)=O	3	0	-3	65*	-5
C[C@@H]1CN(C)C(=O)c2cc(N(C)C)ccc2O[C@H]1CN(C)S(C)(=O)=O	-5	0	·	·	·
COc1ccc(/C=N/NC(=O)c2nc(-c3ccccc3)n(-c3ccccc3)n2)cc1OC	1	0	38*	-1	-5
CCN(C[C@H]1N[C@@](Cc2ccccc2)(C(=O)OC)[C@H]2C(=O)N(Cc3ccccc3)C(=O)[C@@H]12)C(=O)NC(C)C	-4	0	8	-1	-7
Nc1ccc(OC(=O)Nc2ccc(O)cc2)cc1	-4	0	-1	61*	-4
C[C@@H]1CN([C@@H](C)CO)C(=O)c2cc(NS(=O)(=O)c3ccc(F)cc3)ccc2O[C@@H]1CN(C)C(=O)Nc1ccccc1	0	0	36*	2	·
C[C@H](CO)N1C[C@H](C)[C@H](CN(C)C(=O)c2ccncc2)OCCCC[C@H](C)Oc2ccc(NS(=O)(=O)c3cn(C)cn3)cc2C1=O	·	-1	24*	-1	·
COc1ccc(CN(C)C[C@H]2OCCCC[C@H](C)Oc3ccc(NC(=O)c4ccccc4)cc3C(=O)N([C@H](C)CO)C[C@@H]2C)cc1	·	0	3	1	·
COCC(=O)N1[C@H](CO)[C@H](c2ccccc2)C12CN(C(=O)Nc1ccccc1F)C2	·	0	36*	-5	·
C[C@](N)(Cc1ccc(O)c(O)c1)C(=O)O	-3	0	8	87*	-5
COc1ccc(NC(=O)Nc2ccc3c(c2)[C@@H]2C[C@@H](CC(=O)N4CCN(C)CC4)O[C@H](CO)[C@@H]2O3)cc1	·	0	-3	0	·
O=C(NCC[C@@H]1CC[C@@H](NC(=O)C2CCCC2)[C@@H](CO)O1)c1cc(Cl)cc(Cl)c1	·	1	21*	1	·
COc1ccc2c3c(n(C)c2c1)[C@@H](CO)N(C(=O)C1CCCC1)CC31CCN(Cc2cccc(F)c2)CC1	·	1	-2	0	·
Cc1cccc(CN2C[C@]34C=C[C@@H](C[C@@H]3S2(=O)=O)O4)c1	5	0	48*	1	-10
COc1cccc(-c2ccc3c(c2)[C@@H]2[C@@H](CCN2S(=O)(=O)c2ccc(F)cc2)[C@H](CO)N3C)c1	-14	0	-20	0	·

From PubChem
